Measurements reported in ChEMBL document CHEMBL1135969, “Discovery of an opioid kappa receptor selective pure antagonist from a library of N-substituted 4beta-methyl-5-(3-hydroxyphenyl)morphans” (J Med Chem, 2002).

Tests used:
[1] = molecular target: Opioid receptors; mu & delta (Homo sapiens) (UniProt P41143+P35372); experiment: Selectivity ratio of Ki at mu opioid receptor to Ki at kappa opioid receptor; type: protein assay
[2] = molecular target: Opioid receptors; delta & kappa (Homo sapiens) (UniProt P41145+P41143); experiment: Selectivity ratio of Ki at delta opioid receptor to Ki at kappa opioid receptor; type: protein assay
[3] = molecular target: Delta-type opioid receptor (Homo sapiens) (UniProt P41143); conditions: CHO
[4] = molecular target: Kappa-type opioid receptor (Homo sapiens) (UniProt P41145); conditions: CHO
[5] = molecular target: Mu-type opioid receptor (Homo sapiens) (UniProt P35372); conditions: CHO
[6] = molecular target: Delta-type opioid receptor (Rattus norvegicus, UniProt P33533); experiment: Ability to displace [3H]DADLE from Opioid receptor delta 1 of rat brain; type: tissue-based
Procedure, shortened: (§1)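 Radioligand displacement binding giving Ki values. Rat brain tissue was used for the μ site (tritiated μ-selective ligand) and the δ site ([3H]DADLE, δ-selective). Guinea pig brain tissue was used for the κ site ([3H]U69,593, a κ-selective agonist).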

Mu-type opioid receptor = Mu-type opioid receptor (Rattus norvegicus, UniProt P33535); experiment: Ability to displace [3H]DAMGO from Opioid receptor mu 1 of rat brain; type: tissue-based; procedure, shortened: as §1
[7] = molecular target: Kappa-type opioid receptor (Cavia porcellus, UniProt P41144); experiment: Ability to displace [3H]U-69593 from Opioid receptor kappa 1 of guinea pig brain
Procedure, shortened: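 Competitive radioligand binding in guinea pig brain tissue, using tritiated U69,593, a κ-selective agonist, as the displaced ligand. Affinity is reported as Ki.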

Sequence of Kappa-type opioid receptor (P41144 whole entry): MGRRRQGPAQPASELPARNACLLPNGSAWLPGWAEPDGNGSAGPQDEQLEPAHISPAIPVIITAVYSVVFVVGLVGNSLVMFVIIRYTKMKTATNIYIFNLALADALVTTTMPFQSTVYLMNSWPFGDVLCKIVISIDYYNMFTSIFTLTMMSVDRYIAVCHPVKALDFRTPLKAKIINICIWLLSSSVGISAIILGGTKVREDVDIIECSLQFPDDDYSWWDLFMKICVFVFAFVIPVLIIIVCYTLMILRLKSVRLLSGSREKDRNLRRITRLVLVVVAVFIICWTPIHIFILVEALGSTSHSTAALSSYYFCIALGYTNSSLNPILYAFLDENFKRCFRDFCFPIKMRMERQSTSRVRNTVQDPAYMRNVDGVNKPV
Sequence of Mu-type opioid receptor (P33535 whole entry): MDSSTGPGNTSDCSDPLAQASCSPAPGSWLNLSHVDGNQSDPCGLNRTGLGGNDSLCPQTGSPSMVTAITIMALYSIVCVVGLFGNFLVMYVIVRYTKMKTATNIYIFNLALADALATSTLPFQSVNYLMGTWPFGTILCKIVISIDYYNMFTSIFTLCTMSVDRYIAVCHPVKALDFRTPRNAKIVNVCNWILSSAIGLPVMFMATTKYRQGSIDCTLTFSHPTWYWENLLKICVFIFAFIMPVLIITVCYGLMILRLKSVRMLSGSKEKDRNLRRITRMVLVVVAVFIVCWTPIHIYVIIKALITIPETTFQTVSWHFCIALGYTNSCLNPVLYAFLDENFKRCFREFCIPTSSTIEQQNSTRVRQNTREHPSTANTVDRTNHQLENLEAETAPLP
Sequence of Delta-type opioid receptor (P33533 whole entry): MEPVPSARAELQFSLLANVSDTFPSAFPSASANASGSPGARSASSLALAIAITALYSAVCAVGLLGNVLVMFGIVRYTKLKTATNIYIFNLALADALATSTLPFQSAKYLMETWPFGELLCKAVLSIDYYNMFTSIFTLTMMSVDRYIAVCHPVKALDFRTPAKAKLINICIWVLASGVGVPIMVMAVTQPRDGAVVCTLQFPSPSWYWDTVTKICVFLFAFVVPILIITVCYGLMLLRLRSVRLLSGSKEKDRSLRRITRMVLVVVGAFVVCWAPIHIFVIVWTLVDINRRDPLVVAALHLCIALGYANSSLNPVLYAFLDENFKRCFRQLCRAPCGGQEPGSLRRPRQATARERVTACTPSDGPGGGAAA
Sequence of Opioid receptors; mu & delta (Homo sapiens) (P35372 whole entry, looked up): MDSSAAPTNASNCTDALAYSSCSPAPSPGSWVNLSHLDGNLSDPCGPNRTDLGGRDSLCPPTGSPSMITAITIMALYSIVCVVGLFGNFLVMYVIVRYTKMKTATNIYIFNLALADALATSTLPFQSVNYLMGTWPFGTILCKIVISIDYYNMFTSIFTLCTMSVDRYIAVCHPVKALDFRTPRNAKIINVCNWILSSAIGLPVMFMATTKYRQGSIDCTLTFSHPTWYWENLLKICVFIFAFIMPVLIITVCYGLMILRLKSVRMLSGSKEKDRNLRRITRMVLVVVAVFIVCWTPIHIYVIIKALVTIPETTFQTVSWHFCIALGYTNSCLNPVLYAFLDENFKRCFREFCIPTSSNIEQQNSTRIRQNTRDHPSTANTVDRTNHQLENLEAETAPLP
Sequence of Opioid receptors; mu & delta (Homo sapiens) (P41143 whole entry, looked up): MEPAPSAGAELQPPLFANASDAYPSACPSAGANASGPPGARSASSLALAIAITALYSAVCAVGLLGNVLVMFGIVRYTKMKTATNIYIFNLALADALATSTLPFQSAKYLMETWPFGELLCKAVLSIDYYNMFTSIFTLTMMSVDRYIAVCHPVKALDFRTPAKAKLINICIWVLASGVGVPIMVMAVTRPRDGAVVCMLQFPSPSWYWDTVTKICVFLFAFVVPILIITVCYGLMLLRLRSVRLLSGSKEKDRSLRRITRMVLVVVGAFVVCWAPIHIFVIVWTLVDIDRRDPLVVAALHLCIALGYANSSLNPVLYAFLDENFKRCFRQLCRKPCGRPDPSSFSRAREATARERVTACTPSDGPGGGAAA
Sequence of Opioid receptors; delta & kappa (Homo sapiens) (P41143 whole entry, looked up): as above
Sequence of Opioid receptors; delta & kappa (Homo sapiens) (P41145 whole entry, looked up): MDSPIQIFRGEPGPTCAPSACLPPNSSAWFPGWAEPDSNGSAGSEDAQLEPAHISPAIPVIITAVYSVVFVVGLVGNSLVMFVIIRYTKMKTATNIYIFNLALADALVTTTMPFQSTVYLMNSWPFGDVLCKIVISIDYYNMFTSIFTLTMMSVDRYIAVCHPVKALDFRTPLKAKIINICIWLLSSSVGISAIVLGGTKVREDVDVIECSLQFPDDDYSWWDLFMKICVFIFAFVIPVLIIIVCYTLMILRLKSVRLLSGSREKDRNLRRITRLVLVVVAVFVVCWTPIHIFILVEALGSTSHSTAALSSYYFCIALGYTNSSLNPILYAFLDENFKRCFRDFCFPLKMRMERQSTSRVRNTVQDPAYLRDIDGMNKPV
Sequence of Kappa-type opioid receptor (Homo sapiens) (P41145 whole entry): as the sequence (P41145 whole entry, looked up) above
Sequence of Mu-type opioid receptor (Homo sapiens) (P35372 whole entry): as the sequence (P35372 whole entry, looked up) above
Sequence of Delta-type opioid receptor (Homo sapiens) (P41143 whole entry): as the sequence (P41143 whole entry, looked up) above

SMILES	Ratio [1]	Ratio [2]	Ki [6]	Ki (Mu-type opioid receptor)	Ki [7]	also measured
CC1CN(CCCc2ccccc2)C2C[C@H](N)CC1(c1cccc(O)c1)C2 (single isomer, unassigned; (+)) [listing 1 of 2 here]	0.23	0.27	–	–	–	–
Oc1ccc2c3c1O[C@H]1c4[nH]c5c(c4C[C@@]4(O)[C@@H](C2)N(CC2CC2)CC[C@]314)C[C@@]1(O)[C@H]2Cc3ccc(O)c4c3[C@@]1(CCN2CC1CC1)[C@H]5O4	–	–	–	–	–	Ke [3]: 4.6 nM; Ke [4]: 0.04 nM; Ke [5]: 19 nM
CC1CN(CCCc2ccccc2)C2C[C@H](N)CC1(c1cccc(O)c1)C2 (single isomer, unassigned; (-)) [listing 1 of 2 here]	0.03	0.1	–	–	–	–
CC1CN(CCCc2ccccc2)C2C[C@H](N)CC1(c1cccc(O)c1)C2 (single isomer, unassigned; (-)) [listing 2 of 2 here]	–	–	14.7 nM	3.3 nM	122 nM	–
CC1CN(CCCc2ccccc2)C2C[C@H](N)CC1(c1cccc(O)c1)C2 (single isomer, unassigned; (+)) [listing 2 of 2 here]	–	–	246 nM	207 nM	893 nM	–
